# Source: PubChem BioAssay
# A selection: hits, their analogues and other compounds. The true share with any hit is near 1.8%.
# Tn6 DDE FP: disrupts Tn6 cyclic peptide binding to fibrin D-Dimer-E complex; P02675; Fibrin DD(E) TRITC-Tn6 fluorescence polarization displacement; inhibition, % at 8.3 µM; 370,000 compounds, 0.21% hits; AID 720509;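 active = inhibition above a per-campaign cutoff: mean of compounds within control limits plus 3 SD, cut at about 15% in these data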;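 note: 0% = median of all compound wells on the plate and 100% = blocking peptide control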
# Tn7 DDE FP: inhibitors of Tn7 peptide binding to human fibrin DD(E); P02675; FP displacement of FITC-Tn7 peptide from fibrin DD(E); 0% = median of compound wells per plate; inhibition, % at 8.3 µM; 370,000 compounds, 0.13% hits;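 active = inhibition above the mean of compounds falling within the control limits plus 3 SD of them, cut at about 14% in these data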;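 note: 0% = plate median of compound wells and 100% = 10 µM Aha-Tn7 peptide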
#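 system = human fibrin DD(E) protein | quantity = DD(E) 2 µM final | medium = Tris/NaCl/CaCl2 buffer, pH 7.8 | also added = labelled Tn7 tracer, 0.1 µM | compound dosing = single point at 8.3 µM | timing = compound with protein 10 min, then 3 h after probe, room temperature | signal = FP measurement | benchmarks = Aha-Tn7 high control | repeats = one replicate per compound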
# ARNT-TACC3 inh: disruptors of human ARNT/TACC3 interaction; Q9Y6A5; AlphaScreen His-ARNT PAS-B/GST-TACC3 binding, luminescence; TACC3 fragment carries E629A point mutation; inhibition, % at 9.99 µM; 390,000 compounds, 0.66% hits; AID 623870;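 active = mean inhibition of replicates at least 50% and at least half of replicates each reaching 50%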;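 note: 0% = complete ARNT plus TACC3 wells and 100% = ARNT alone without TACC3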
# CAL PDZ FP-1: CAL PDZ (human) peptide binding inhibition. Q9HD26. 300,000 compounds, 0.92% hits. purified CAL PDZ, TMR-peptide fluorescence polarization, 1 h. inhibition, % at 24.9 µM;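 active = mean inhibition of at least 30% with at least half of replicates also reaching 30%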;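 note: 0% = DMSO neutral control and 100% = excess unlabeled competitor peptide PRC23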
# GRK2 inh: inhibitors of human GRK2 displacing RNA aptamer | P25098 | bead flow cytometry, FAM-aptamer displacement from GRK2 | inhibition of aptamer binding, % at 10 µM | 330,000 compounds, 0.59% hits;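 active = inhibition of aptamer binding above 40%, roughly 3 SD of noise, on plates passing a quality check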;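 note: median bead fluorescence of bound FAM aptamer so fluorescent compounds give negative values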
# Target sequence (P25098 whole entry, looked up): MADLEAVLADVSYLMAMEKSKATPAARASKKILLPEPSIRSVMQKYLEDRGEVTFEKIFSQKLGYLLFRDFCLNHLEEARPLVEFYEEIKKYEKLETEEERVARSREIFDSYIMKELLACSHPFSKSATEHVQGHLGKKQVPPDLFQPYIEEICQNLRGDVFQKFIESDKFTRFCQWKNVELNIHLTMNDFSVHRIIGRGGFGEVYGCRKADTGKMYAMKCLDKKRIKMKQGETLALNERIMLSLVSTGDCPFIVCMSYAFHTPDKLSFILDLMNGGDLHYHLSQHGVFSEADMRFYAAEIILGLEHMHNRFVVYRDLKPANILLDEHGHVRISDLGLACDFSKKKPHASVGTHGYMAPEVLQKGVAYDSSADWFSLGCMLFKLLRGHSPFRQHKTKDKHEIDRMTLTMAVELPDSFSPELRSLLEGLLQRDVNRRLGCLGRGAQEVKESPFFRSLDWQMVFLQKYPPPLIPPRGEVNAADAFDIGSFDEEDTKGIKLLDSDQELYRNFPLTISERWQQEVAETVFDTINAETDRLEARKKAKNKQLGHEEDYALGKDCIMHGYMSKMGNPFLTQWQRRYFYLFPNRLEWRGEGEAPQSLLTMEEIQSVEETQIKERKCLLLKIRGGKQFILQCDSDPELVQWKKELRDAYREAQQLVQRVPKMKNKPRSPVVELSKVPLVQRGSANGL
# CAL PDZ FP-2: human CAL PDZ-peptide interaction inhibition | 330,000 compounds, 0.02% hits | Q9HD26 | purified CAL PDZ, TMR-peptide fluorescence polarization, 1 h | inhibition, % at 20 µM | AID 504414;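 active = highest replicate inhibition of at least 40%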;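 note: plate controls were DMSO neutral control wells for no effect and unlabeled competitor peptide control wells for full effect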
#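 Control set: unlabelled peptide and DMSO controls / Material: purified CerCALP PDZ construct / Timing: 1 h incubation at room temperature before polarization reading / Doses: 20 µM, one dose / Detection: fluorescence polarization (mP)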
# * marks the source's active call; other numbers are inactive results; · = no result shown; + = active, no number.
SMILES,Tn6 DDE FP,Tn7 DDE FP,ARNT-TACC3 inh,CAL PDZ FP-1,GRK2 inh,CAL PDZ FP-2
COC(Cc1n[nH]c(=S)n1-c1ccc(Cl)cc1)OC,4,8,51*,-3,0,9
Cc1nnc2sc(SCc3ccc(Cl)cc3)nn2c1=O,1,3,0,-2,1,-1
CC12C(=O)N(Cc3ccco3)C(=O)C1C1c3ccccc3C2c2ccccc21 (stereo not given),3,6,-1,103*,1,·
C[C@@H]1CN([C@H](C)CO)C(=O)c2cc(C#CC3(O)CCCC3)cnc2O[C@H]1CN(C)S(=O)(=O)c1ccc(F)cc1,·,·,-7,·,·,·
C[C@@H]1CCCCO[C@H](CN(C)C(=O)Nc2cccc3ccccc23)[C@@H](C)CN([C@@H](C)CO)C(=O)c2cc(NS(=O)(=O)c3cn(C)cn3)ccc2O1,·,·,12,·,·,·
O=C(C[C@@H]1CC[C@H]2[C@@H](COC[C@H](O)CN2Cc2cccc(C(F)(F)F)c2)O1)NCc1ccc(F)cc1,·,·,-2,·,·,·
Cc1ccnc(NC(=O)c2sc3cc(Cl)ccc3c2Cl)c1,1,1,-9,81*,3,-1
C=C(C)CSc1nnc([C@@H]2CCCN2)o1,3,-1,1,42*,0,0
COc1ccc(-c2cccc(NC(=O)c3ccc4c(c3)OCO4)c2)nn1,-2,-9,·,-2,0,-1
O=C(NNS(=O)(=O)c1ccc(F)cc1)c1ccccc1F,3,5,-1,41*,3,-5
Cc1ccc(NC(=O)c2ccc(=O)n(CC(=O)Nc3ccccc3)n2)cc1,8,-4,2,-2,0,-2
CCc1ccc(-c2cc(C)no2)cc1S(=O)(=O)Nc1ccccn1,0,5,-5,-2,3,0
COC(=O)Cc1ccc(NC(=S)Nc2cccc(C)n2)cc1,5,-5,2,53*,0,-2
C[C@H](CO)N1C[C@H](C)[C@H](CN(C)Cc2ccc3c(c2)OCO3)Oc2ccc(NC(=O)Cc3cn(C)c4ccccc34)cc2CC1=O,·,·,-4,·,·,·
COC(=O)[C@@H](NC(=O)N1CCC(Cc2ccccc2)CC1)C(C)C,1,-1,-1,6,4,-2
Cc1cc(C)c(C)c(S(=O)(=O)N2C(=S)NC(=O)C2C(C)C)c1C (stereo not given),-3,4,2,-7,0,0
Cc1c(C(=O)N2CCOCC2)c(S(=O)(=O)Nc2cccc(C#N)c2)c(C)n1C,0,-1,-4,68*,0,0
O=C(O)CC1S/C(=N/N=C/c2ccccn2)NC1=O (stereo not given),-4,-1,71*,·,0,-2
Cc1ccc(S(=O)(=O)c2nc(Nc3ccccc3C#N)sc2Cl)cc1,-2,7,1,0,0,-1
Cc1cccc(C)c1NC(=S)N(CCN(C)C)C(C)c1ccccn1 (stereo not given),6,-3,45*,12,0,0
COc1ccc(-c2nc(N)n(C(=O)c3ccco3)n2)cc1,-2,5,-4,77*,0,·
CC(NC(=O)C12CC3CC(C1)CC(n1cncn1)(C3)C2)C12CC3CC(CC(C3)C1)C2 (stereo not given),-2,11,-3,57*,0,0
C[C@H]1CCCCO[C@H](CN(C)Cc2ccc(C(=O)O)cc2)[C@@H](C)CN([C@@H](C)CO)C(=O)c2cc(N(C)C)ccc2O1,·,·,-5,·,·,·
CCCNC(=O)C(=O)NCC1CCCN1CC (stereo not given),-2,-3,-2,33*,4,30
CCc1ccc(NC(=O)C2CC=CCC2C(=O)O)cc1 (stereo not given),-5,1,-17,3,7,-2
SMILES,Tn6 DDE FP,Tn7 DDE FP,ARNT-TACC3 inh,CAL PDZ FP-1,GRK2 inh,CAL PDZ FP-2
CCCc1sc(N/N=C/c2ccccn2)nc1-c1ccc(F)cc1,·,·,67*,0,1,1
COc1cc(C(=O)c2ccccc2)c([N+](=O)[O-])cc1OC,-11,-8,·,·,4,·
CN1CCC(=O)N(CCOc2ccccc2)CC1,5,7,60*,-2,2,0
COc1cc(C(=O)NCc2nnc(SCC(=O)Nc3c(C)cc(C)cc3C)o2)cc(OC)c1OC,0,2,2,60*,0,-1
COc1ccc(NC(=O)N[C@@H]2CC[C@@H](CCNC(=O)Cc3ccncc3)O[C@@H]2CO)cc1,·,·,0,·,·,·
CCc1nnc(NC(=O)CN2CCN(c3ccccc3F)CC2)s1,-1,-7,-6,41*,3,0
CC1(C)CC(NS(=O)(=O)c2ccc3ccccc3c2)CC(C)(C)N1,0,5,27,-3,0,-2
COc1ccc(S(=O)(=O)N(C)C[C@@H]2Oc3ccc(NC(=O)c4ccncc4)cc3CC(=O)N([C@H](C)CO)C[C@@H]2C)cc1,·,·,-2,·,·,·
Oc1c(C(Nc2cccc(C(F)(F)F)c2)c2cccnc2)ccc2cccnc12 (stereo not given),-3,7,21,-1,0,-3
O=[N+]([O-])c1ccc(N2CCN(c3ccc(Cl)nn3)CC2)c(Cl)c1,-3,3,1,·,0,0
O=C(C[C@@H]1C[C@@H]2c3cc(NC(=O)Nc4ccccc4F)ccc3O[C@@H]2[C@H](CO)O1)NCc1ccc2c(c1)OCO2,·,·,0,·,·,·
Oc1ccccc1/C=N/NC(=S)NC1CC2C=CC1C2 (stereo not given),4,-6,64*,-6,3,0
CCN1[C@H](C(=O)NCCOC)[C@@H](CO)[C@@H]2Cn3c(ccc(-c4ccc(C(=O)N(C)C)cc4)c3=O)[C@@H]21,·,·,-8,·,·,·
Nc1ncnc2c1C(c1ccccc1)c1c(ccc3ccccc13)O2 (stereo not given),-5,2,-9,-5,4,62*
O=C(/C=C/Nc1ccc([N+](=O)[O-])cc1)c1ccc(Br)cc1,-6,-4,-13,1,46*,0
Nc1ccc(N2CCN(CCCCN3C(=O)C4CCCN4C3=O)CC2)cc1 (stereo not given),50*,1,·,0,0,0
O=C(C1CCOCC1)N1C[C@@H]2[C@H](c3ccccc31)[C@@H](CO)N2C(=O)Cc1ccccc1,·,·,-11,·,·,·
COc1ccccc1CNC(=O)COC(=O)c1cccnc1SCC(=O)NCc1ccccc1OC,1,-9,-2,83*,0,-6
Cc1nnc(SCc2ccccn2)n(N)c1=O,1,-1,+,-1,0,-2
O=S1(=O)c2c(cccc2N2CC[C@@H](O)C2)OCCCN1C1CC1,-6,-4,·,·,·,·
O=C(CSc1nnc(C2CC2)n1Cc1ccccc1)N1CCN(S(=O)(=O)c2ccccc2)CC1,0,0,-2,42*,0,1
CCc1ccccc1OCC(=O)Nc1ccc(F)c(S(=O)(=O)N2CCOCC2)c1,-6,-1,·,31*,·,0
COc1cccc(-c2ccc([C@H]3[C@@H](CO)N4CCCCN(C(=O)NC(C)C)C[C@@H]34)cc2)c1,·,·,3,·,·,·
Cc1ccc(S(=O)(=O)N2CCOCC2)cc1C(=O)NC1CCN(Cc2ccccc2)CC1,-3,-9,0,-3,·,-1
